Reference: ChEMBL document CHEMBL4513216, “Probing the Open Global Health Chemical Diversity Library for Multistage-Active Starting Points for Next-Generation Antimalarials” (ACS Infect Dis, 2020)

Assay: Toxicity liver stage against HepG2, at 10uM
Type: cell-based
Design: test concentration 10 uM, cell line HepG2-A16-CD81EGFP
Settings: human, HepG2-A16-CD81EGFP cells; read-out: INHIBITION
Procedure, shortened: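 Uninfected HepG2-A16-CD81EGFP cells, 3 × 10^3 per well, 1536-well, plated on prespotted compound at 10 μM final, parasite-free screening media added to match infected plates; puromycin 10 μM positive, DMSO 0.5% negative; run in parallel with 48 h PbLuc assay at 37 °C, 5% CO2; viability by CellTiter-Glo luminescence, normalized to controls.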

Compound	cytotoxicity at 10 µM
CS(=O)(=O)CCN1CCSCC1c1ccc(Cl)cc1 (centres undefined)	-24.3%
O=C(NCc1nnc2n1CCC2)c1ccc(C2CCCO2)s1 (centres undefined)	-12.4%
Cc1ccc2nc(C)cc(NCCNS(=O)(=O)c3cccnc3)c2c1	13.5%
O=C(c1ccc(Cl)s1)N1CCC2(COc3ncccc3S(=O)(=O)N2)C1 (centres undefined)	8.77%
Cc1nn(C)c(N(C)C)c1CNCc1cccnc1OC(C)C	-0.924%
CN(Cc1cnn(C)c1)C(=O)NCc1ccc2c(c1)OCCO2	-8.01%
Cc1ncsc1CN1C[C@@H]2CCCO[C@@H]2[C@H](N(C)C(C)C)C1	1.81%
O=C(NCCNc1ncccn1)c1ccc(Cl)s1	4.6%
Cc1ccccc1CN1CC[C@H](c2nnc(-c3cncn3C)o2)C1	5.08%
CN(C)c1ccc(C2CC(=O)Nc3c2cnn3Cc2ccco2)cc1 (centres undefined)	-3.08%
Cc1cc(O)ccc1-c1cc(-c2cnn(C)c2C2CC2)c(C#N)c(N)n1	40.2%
O=S(=O)(C1CC1)N1CCOC2(CCCN(c3cccc(F)c3)C2)C1 (centres undefined)	8.46%
CN(Cc1ccccn1)C(=O)c1cc(CN2CCC(O)CC2)on1	0.852%
COCCCN1CCN(c2ncnc3nc(C)cc(C)c23)CC1	1.54%
Cc1cc(-c2cnc(NC3CC3)nc2-c2ccoc2C)on1	2.13%
O=C1CCC(c2ccccc2)=NN1CN1CCCCCC1	-86.3%
COc1c(C(=O)NCc2cccnc2)nnn1Cc1ccccc1	12.5%
CC(C)(C)C(=O)N1CCN(CCOc2cccc(C#N)c2)CC1	3.53%
O=C(Nc1ccc(-c2cscn2)cc1)C1CCCN(Cc2ccon2)C1 (centres undefined)	0.414%
Cc1nc(CN2CCN(C(=O)c3sccc3C)CC2)cs1	0.96%
CN1CC2(CCN(Cc3cc(Cl)ccc3OCC(=O)O)CC2)OC1=O	1.6%
O=C(CCc1nc(C2CC2)no1)c1ccc(F)c(F)c1	0.923%

Compound	cytotoxicity at 10 µM
c1ccc(C2CCCN2Cc2nc(-c3cnccn3)no2)nc1 (centres undefined)	-0.5%
CN(Cc1ccsc1)C(=O)CNC(=O)N1CCc2ccccc2C1	-2.9%
Cc1ccc(C(=O)N2CC[C@@H](N(C)C)[C@@H]2Cc2cnn(C)c2)cn1	-73.4%
COc1ccc(C2=CN=C(C(F)(F)F)CC2N)cc1 (centres undefined)	16.6%
COc1c(C2CCCN2C(=O)c2cccnc2N(C)C)c(C)nn1C (centres undefined)	-7.62%
Cc1cc(C)n(CC2CCCN2CCCS(=O)(=O)N(C)C)n1 (centres undefined)	-13.2%
Cc1cnc(C(=O)N2Cc3cc(Cl)ccc3OC3(CCOCC3)C2)cn1	-37.9%
COCCN(Cc1ccoc1)C(=O)CSc1ccc(F)cc1	1.04%
CCNc1ncc(C(=O)NC(CCN(C)C)c2ccccc2)cn1 (centres undefined)	4.8%
Cc1ccccc1N1CCN(C(=O)CSc2ccncc2)CC1=O	6.71%
Cc1ccccc1C(C(=O)N1CCN(C(=O)c2ccc[nH]2)CC1)N(C)C (centres undefined)	-7.98%
CCCC(NC(=O)NCc1cccc(N(C)C)n1)c1ccccn1 (centres undefined)	19.8%
CNC(=O)[C@@H]1[C@H]2CN(Cc3ccoc3)CCN2C[C@H]1c1ccccc1	4.06%
CN(c1ccc(Cl)c(C(=O)NCCCN2CCOCC2)c1)S(C)(=O)=O	1.05%
COCCN(C)CCN1CC2(CCN(C(=O)C3CCOC3)CC2)OC1=O (centres undefined)	-21.8%
Cc1noc(C)c1CN1C(=O)[C@@H]2CC[C@H]1CN(Cc1ccc(Cl)cc1)C2	6.22%
Cc1nc(N2CCC(C(O)c3nccn3C)CC2)c2cccnc2n1 (centres undefined)	1.46%
CC(C)c1cnc(CN2CCCS2(=O)=O)o1	10.6%
CCn1c(CN(C)C)nnc1C1CCN(Cc2ccccc2)CC1	-11.6%
CNC(=O)c1sc(C2CCCC2)nc1C	13.1%
O=C(O)C1CN(c2cncc(Cc3ccccc3F)n2)C1	5.7%
CCc1ccc(-c2noc(Cn3nc(C(N)=O)ccc3=O)n2)cc1	-4.22%

Compound	cytotoxicity at 10 µM
CC(Nc1ncnc2c1CCNC2)c1ccc2c(c1)CCCC2 (centres undefined)	42%
NC(=O)CNC(c1ccccc1)c1ccc(OC(F)F)cc1 (centres undefined)	58.2%
COc1ccc(OC)c(CNc2c(O)c(=O)c2=O)c1	7.08%
Cc1nc(C2CCCN2C(=O)CC2CCCC2)ncc1C(N)=O (centres undefined)	-21.7%
Cc1cc(C(=O)N2C[C@@H]3CC[C@H]2CN(Cc2ccccn2)C3)nc(N)n1	-0.0925%
Cc1csc(CN(C)C(C)C(=O)N2CCc3ccccc3C2)n1 (centres undefined)	-11.7%
CC(C)(C)C(=O)NC(c1nccs1)C1CCN(CC2CCCCC2)CC1 (centres undefined)	6.5%
CNS(=O)(=O)c1cc(C(=O)NC2CCOc3ccccc32)cc(C)c1C (centres undefined)	6.82%
CSCCC(=O)N1CCC(c2nnc(CN(C)CCO)n2C)CC1	0.583%
COC(=O)c1cccc(C(=O)N2CCN(c3cc(Cl)ccc3C)CC2)n1	81.2%
CCCN(CCC)c1ncc(S(=O)(=O)c2ccc(OC)cc2)c(N)n1	7.79%
Cc1csc(CN(C)C2CCN(c3sccc3C#N)C2=O)n1 (centres undefined)	5.44%
COc1ccccc1OCc1cc(C(=O)N2C[C@@H](C)O[C@@H](C)C2)n[nH]1	-4.91%
CCC[C@H]1CN(CCS(C)(=O)=O)C[C@@H]1NC(=O)c1cc(CC)on1	-2.42%
O=C(CCC(=O)N1CCOCC1)NCc1cccnc1-n1cccn1	-3.65%
O=C(c1ncccn1)N1CCC[C@]2(C[C@@H](Oc3ncccc3F)CO2)C1	-4.28%
CCCc1noc(CCC(=O)N2CCN(C)CC2c2ccccc2)n1 (centres undefined)	-7.47%
CNC(=O)c1cccnc1NCc1ccc(Cn2cccn2)cc1	17.9%
CC(C)c1noc(CCC(=O)NCC(c2ccco2)N2CCCC2)n1 (centres undefined)	-9.71%
Cc1nc(C)n(CC2CCCN2Cc2cccc3c2OCCO3)n1 (centres undefined)	-3.33%
CC(C)Nc1nc(O)cc(C2CC(=O)N(Cc3ccccc3)C2)n1 (centres undefined)	-28.5%
O=C(c1cncc(N2CCC(O)(CO)CC2)n1)N1CCCC1	-7.71%

Compound	cytotoxicity at 10 µM
O=C(CO)N1CCCC2(CCC(=O)N(CC3CC3)C2)C1 (centres undefined)	5.75%
CCn1c(CNC(=O)c2ccc(N(C)C)nc2)nc2ccccc21	4.5%
O=C1CC(N2CCN(c3ccc(F)cc3)CC2)C(=O)N1Cc1cccs1 (centres undefined)	-0.31%
CCC(O)CN1CCN(C(=O)Cc2cc(C)ccc2OC)CC1 (centres undefined)	-30.9%
CSc1ccc(-c2nc(CN3CCC(NC(C)=O)C3)c(C)o2)cc1 (centres undefined)	1.24%
CCc1cc(N2CC(N3CCCCC3C)C2)n2nccc2n1 (centres undefined)	-4.85%
O=C1O[C@@H]2CN(c3cnccn3)C[C@@H]2N1CCCc1ccc(F)cc1	-3.94%
Cc1ccc(C(=O)N2CCCc3c(c(=O)n(C)n3C)C2)o1	5.92%
CN(CC(=O)N1CCC(N(C)c2ccccc2)CC1)c1cnccn1	-6.6%
CCSc1ncc(-c2nccn2CCN(C)C)cn1	2.41%
O=C(c1n[nH]cc1Cl)N1CCCC(n2nnc3cc(F)ccc32)C1 (centres undefined)	-8.55%
NC(=O)c1cnc(NC2CC2)nc1CCNC(=O)CC1CCCC1	3.29%
CCN(CC)c1ccc(NC(=O)NCC2CCOC2)cn1 (centres undefined)	2.14%
O=C(c1cnccn1)N1C[C@@H]2C[C@@H](c3nc(C4CC4)cs3)O[C@@H]2C1	-118%
CNc1cc(C)nc(NCc2cc(C)cc3c(C)c(C)[nH]c23)n1	-29%
O=C(NCCCNc1ccc(C(F)(F)F)cn1)c1ccc(F)cc1	-8.72%
CCn1nccc1CNc1[nH]cnc2nncc1-2	3.15%
O=C(CCc1cc2n(n1)CCN(Cc1ncc[nH]1)C2)N1CCCC1	-5.77%
Fc1cccc(-n2ccc(CN3CCCC3Cn3cncn3)n2)c1 (centres undefined)	-9.43%
Cc1nc2c(c(=O)[nH]1)CCN(C(=O)c1cccc3nccnc13)C2	-16.8%
c1cncc(COC2COC3(CCN(c4cnccn4)CC3)C2)c1 (centres undefined)	1.89%
Cc1nnc(CCNC(=O)Nc2ccc(S(C)(=O)=O)cc2)[nH]1	7.91%

Compound	cytotoxicity at 10 µM
COCCN1C(=O)C[C@H]2[C@H]1CCN2Cc1cccc(C#N)c1	2.55%
N#Cc1cc(F)c(N2CCC(NS(=O)(=O)c3cccs3)CC2)c(F)c1	8.76%
CN(C)c1ncccc1CNS(=O)(=O)c1cc(F)ccc1F	5.67%
Cc1sc2c(C3CCNCC3)nc(Nc3cccc(F)c3)n2c1C	-0.775%
Brc1ccc2[nH]c3c(c2c1)CCCC3c1nn[nH]n1 (centres undefined)	4.49%
Cc1nnc([C@H]2C[C@@H]3CCN(C(=O)C4CCOCC4)C[C@H]3O2)[nH]1	16.5%
O=C(O)CCCc1ccc2c(c1)CC(=O)N2	1.51%
CS(=O)(=O)NCCC(=O)N1Cc2cnc(-c3ccccc3)nc2C1	-4.65%
COCCC(=O)N1CC2(CCN(c3ccccc3)C2)C1	10.3%
CCOCC(=O)N1CCC(CSCc2ccco2)CC1	-7.36%
CN(C)C(=O)COC1COC2(CCN(S(C)(=O)=O)CC2)C1 (centres undefined)	-1.08%
COc1ccc(OCCN(C)c2cc(C)nc(N)n2)cc1	49.5%
COc1ccccc1CC(C)(C)NC(=O)CNS(C)(=O)=O	4.21%
CC(C)c1cc(C(=O)N2C[C@@H]3CC[C@H]2CN(Cc2ccccn2)C3)no1	2.46%
Cc1cc(C2CCCN(C(=O)c3ccc(OCC4CC4)nc3)C2)n[nH]1 (centres undefined)	-12.9%
CC(O)CN1CCN(C(=O)CN(C)c2ccc(Cl)cn2)CC1 (centres undefined)	-1.95%
COC1CCN(C(=O)CCc2c(C)nc3ccnn3c2C)CC1	-5.72%
CC(C)n1cc(S(=O)(=O)N2CCCC(N3CCCCC3)C2)cn1 (centres undefined)	2.78%
CC(c1ccco1)N(C)Cc1nc2c(cnn2C)c(=O)[nH]1 (centres undefined)	-3.29%
Cc1ccc(OCCC(=O)N2CCN(c3cnccn3)CC2)cc1C	-12.2%
CC(NC(=O)NCCCOc1ccccc1F)c1nncn1C (centres undefined)	-8.77%
